The values below come from ChEMBL document CHEMBL4837234, “"Clicking" fragment leads to novel dual-binding cholinesterase inhibitors” (Bioorg Med Chem, 2021).

The target in test [1] is T1, Acetylcholinesterase (Homo sapiens, UniProt P22303). Kind of test: Inhibition of human erythrocyte AChE using acetylthiocholine iodide as substrate incubated for 25 mins by DTNB reagent based Ellman's method. It counts as tissue-based. A general note: DTNB colorimetry detects thiols as they appear.
Test [2] concerns the target T2, Cholinesterase (Homo sapiens, UniProt P06276). The test can be described thus: Inhibition of human serum BuChe using butyrylthiocholine iodide as substrate incubated for 25 mins by DTNB reagent based Ellman's method. It counts as cell-free. In outline: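 Compound (Tween 80/EtOH stock, final dilutions in pH 8.0 phosphate buffer) preincubated with enzyme 30 min at room temperature, then substrate 0.5 mM plus DTNB, 25 min, 37 °C; yellow anion read spectrophotometrically. Triplicate, three occasions; IC50 from % activity vs log concentration.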

The target in test [3] is T2, Cholinesterase. Kind of test: Mixed type inhibition of human serum BuChe assessed as increase in Km at 89 to 267 nM using varying level of butyrylthiocholine iodide as substrate by Lineweaver-Burk plot analysis. The test is classed as cell-free. To be noted: dose 89-267 nM. In outline:
(§1)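 hBChE from human plasma diluted 1:125 in 0.1 M Na₃PO₄ pH 7.4. Ellman set-up (30 min room-temperature preincubation, then 37 °C with DTNB 1.2 mM) with substrate 0.25, 0.5, 1 and 2 mM and inhibitor 89 and 267 nM. Vmax and Km from nonlinear regression of substrate–velocity curves; Lineweaver–Burk plots by linear regression.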

For test [4], the target named is T2, Cholinesterase. Kind of test: Mixed type inhibition of human serum BuChe assessed as decrease in Vmax at 89 to 267 nM using varying level of butyrylthiocholine iodide as substrate by Lineweaver-Burk plot analysis. It counts as cell-free. To be noted: dose 89-267 nM. In outline: as §1
Test [5] deals with T1, Acetylcholinesterase. Kind of test: Mixed type inhibition of human erythrocyte AChE assessed as decrease in Vmax at 3.3 to 9.9 nM using varying level of acetylthiocholine iodide as substrate by Lineweaver-Burk plot analysis. It counts as tissue-based. The settings on record: dose 3.3-9.9 nM. In outline:
(§2)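 hAChE from human erythrocytes, washed in saline and lysed in 0.1 M Na₃PO₄ pH 7.4 with 0.5% Triton-X, then diluted. Ellman set-up (30 min room-temperature preincubation, then 37 °C with DTNB 1.2 mM) using substrate 0.25, 0.5, 1 and 2 mM and inhibitor 3.3 and 9.9 nM. Vmax and Km by nonlinear regression of substrate–velocity curves; Lineweaver–Burk by linear regression.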

In test [6] the target is T1, Acetylcholinesterase. Kind of test: Mixed type inhibition of human erythrocyte AChE assessed as increase in Km at 3.3 to 9.9 nM using varying level of acetylthiocholine iodide as substrate by Lineweaver-Burk plot analysis. The test is classed as tissue-based. The settings on record: dose 3.3-9.9 nM. In outline: as §2

By IC50 is commonly meant the point on the concentration scale where inhibition reaches its midpoint.

Calls of active or inactive are those of the source. No cut-off for these calls is given here.

T2 sequence (P06276 whole entry): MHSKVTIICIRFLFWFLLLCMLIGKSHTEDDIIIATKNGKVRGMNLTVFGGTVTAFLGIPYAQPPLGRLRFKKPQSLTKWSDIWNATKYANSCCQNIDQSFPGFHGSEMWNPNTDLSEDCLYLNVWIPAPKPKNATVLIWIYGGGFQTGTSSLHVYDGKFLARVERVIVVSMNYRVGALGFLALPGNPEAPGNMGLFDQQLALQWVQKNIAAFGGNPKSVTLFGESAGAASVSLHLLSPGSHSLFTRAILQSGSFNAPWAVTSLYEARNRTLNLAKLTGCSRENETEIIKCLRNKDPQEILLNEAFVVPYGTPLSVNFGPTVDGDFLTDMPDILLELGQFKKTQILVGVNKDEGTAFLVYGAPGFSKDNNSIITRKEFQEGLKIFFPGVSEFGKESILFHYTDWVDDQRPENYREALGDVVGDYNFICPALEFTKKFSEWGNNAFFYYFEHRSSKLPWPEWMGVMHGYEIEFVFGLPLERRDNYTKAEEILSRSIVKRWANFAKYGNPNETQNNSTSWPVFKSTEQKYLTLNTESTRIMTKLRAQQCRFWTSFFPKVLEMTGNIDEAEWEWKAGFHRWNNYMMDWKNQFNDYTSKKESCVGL
T1 sequence (P22303 whole entry): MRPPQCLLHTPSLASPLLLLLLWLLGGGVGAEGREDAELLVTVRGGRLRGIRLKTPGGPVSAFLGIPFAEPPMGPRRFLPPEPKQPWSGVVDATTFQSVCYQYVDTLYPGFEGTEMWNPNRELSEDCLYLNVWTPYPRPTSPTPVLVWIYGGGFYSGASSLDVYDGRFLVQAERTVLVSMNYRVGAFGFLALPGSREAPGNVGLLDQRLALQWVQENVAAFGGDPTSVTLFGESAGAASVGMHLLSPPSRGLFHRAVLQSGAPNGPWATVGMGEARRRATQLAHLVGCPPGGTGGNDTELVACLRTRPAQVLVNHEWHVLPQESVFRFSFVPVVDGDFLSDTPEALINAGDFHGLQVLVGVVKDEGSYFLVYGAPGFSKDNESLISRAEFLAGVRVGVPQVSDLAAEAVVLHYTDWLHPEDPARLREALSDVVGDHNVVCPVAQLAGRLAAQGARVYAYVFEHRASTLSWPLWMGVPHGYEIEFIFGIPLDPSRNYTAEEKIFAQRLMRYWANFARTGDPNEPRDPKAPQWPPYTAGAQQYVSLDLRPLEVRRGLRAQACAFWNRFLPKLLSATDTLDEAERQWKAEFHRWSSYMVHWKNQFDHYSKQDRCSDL

With `COc1ccc2c3c1O[C@H]1C[C@@H](O)C=C[C@@]31CCN(CCCCc1cn(CC(=O)NCCc3c[nH]c4ccccc34)nn1)C2`, the IC50 against Acetylcholinesterase [1] was determined as 138 nM; at Cholinesterase [2], 907 nM.

Regarding `COc1ccc2[nH]c(CCNC(=O)Cn3cc(CCCCN4CCc5cc(OC)c(OC)cc5C4CCCN4C(=O)c5ccccc5C4=O)nn3)cc2c1` (stereo unspecified), the IC50 on Acetylcholinesterase [1] came to 174000 nM; against Cholinesterase [2], 57200 nM.

Regarding `COc1ccc2[nH]cc(CCNC(=O)CCCCn3cc(CCCCN4CC[C@@]56C=C[C@H](O)C[C@@H]5Oc5c(OC)ccc(c56)C4)nn3)c2c1`, the figures for the IC50 against Acetylcholinesterase [1] and against Cholinesterase [2] were 18 nM and 963 nM, respectively.

As for `COc1ccc2[nH]cc(CCNC(=O)CCCCn3cc(CN4CC[C@@]56C=C[C@H](O)C[C@@H]5Oc5c(OC)ccc(c56)C4)nn3)c2c1`, the results for the IC50 at Acetylcholinesterase [1] and at Cholinesterase [2] were 1000 nM and 2020 nM, respectively.

With `COc1ccc2c3c1O[C@H]1C[C@@H](O)C=C[C@@]31CCN(CCCCc1cn(CCCC(=O)NCCc3c[nH]c4ccccc34)nn1)C2`, the figures for the IC50 at Acetylcholinesterase [1] and on Cholinesterase [2] were 120 nM and 209 nM, respectively. Further, the inhibition entry on Cholinesterase [3], at Cholinesterase [4], at Acetylcholinesterase [5] and on Acetylcholinesterase [6] was “Active” throughout.

Consider `COc1ccc2c3c1O[C@H]1C[C@@H](O)C=C[C@@]31CCN(CCCCc1cn(CCCCC(=O)NCCc3c[nH]c4ccccc34)nn1)C2`, for which the IC50 against Acetylcholinesterase [1] is 31 nM; against Cholinesterase [2], 1290 nM.

As to `COc1ccc2[nH]cc(CCNC(=O)Cn3cc(CCCCN4CC[C@@]56C=C[C@H](O)C[C@@H]5Oc5c(OC)ccc(c56)C4)nn3)c2c1`, the IC50 against Acetylcholinesterase [1] was determined as 23 nM; at Cholinesterase [2] it was 554 nM.

For the compound `COc1ccc2[nH]cc(CCNC(=O)Cn3cc(CN4CCc5cc(OC)c(OC)cc5C4CCCN4C(=O)c5ccccc5C4=O)nn3)c2c1` (stereo unspecified), the IC50 against Acetylcholinesterase [1] is 39900 nM; on Cholinesterase [2], 26200 nM.

For `COc1ccc2[nH]cc(CCNC(=O)Cn3cc(CN4CC[C@@]56C=C[C@H](O)C[C@@H]5Oc5c(OC)ccc(c56)C4)nn3)c2c1`, the values for the half-maximal inhibitory concentration (IC50) at Acetylcholinesterase [1] and against Cholinesterase [2] were 5410 nM and 8840 nM, respectively.

Regarding `COc1ccc2[nH]c(CCNC(=O)CCCn3cc(CCCCN4CCc5cc(OC)c(OC)cc5C4CCCN4C(=O)c5ccccc5C4=O)nn3)cc2c1` (stereo unspecified), the IC50 amounted to 159000 nM against Acetylcholinesterase [1] and 4600 nM at Cholinesterase [2].

Regarding `COc1ccc2[nH]cc(CCNC(=O)Cn3cc(CCCCN(C)CCCC4c5cc(OC)c(OC)cc5CCN4C)nn3)c2c1` (stereo unspecified), the IC50 was determined as 2200 nM at Acetylcholinesterase [1] and 1600 nM against Cholinesterase [2].
